Measured values as given in the EternaBench riboswitch data.

Tested on: MS2 coat protein
Test: apparent Kd, MS2 coat protein; higher = weaker binding; RNA-MaP array; FMN 200 µM where present
Summary of the method: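 Apparent Kd: the median of filtered binding-curve fits from single clusters. Designs were transcribed on Illumina sequencing-chip clusters by stalled E. coli RNA polymerase and titrated with SNAP-549-labelled MS2 coat protein from 0.7 or 1.5 nM, doubling to 3 µM, in 100 mM Tris-HCl pH 7.5, 80 mM KCl, 4 mM MgCl2, BSA, DTT, yeast tRNA and Tween-20. Each series ran without and then with constant ligand, and green signal was normalised to red-channel RNA signal and control-cluster median Fmax.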

[1] = designed as: OFF switch for flavin mononucleotide, no ligand
[2] = ligand present: flavin mononucleotide, designed as: OFF switch for flavin mononucleotide
[3] = designed as: ON switch for flavin mononucleotide, no ligand
[4] = ligand present: flavin mononucleotide, designed as: ON switch for flavin mononucleotide

Row | Sequence | apparent Kd [1] [nM] | apparent Kd [2] [nM] | apparent Kd [3] [nM] | apparent Kd [4] [nM]
1 | GUUCUUCCUGUAAGGAUAUCCAUGUAUCAAUGUAUGGAGAAGGUACAUGAGGAUCACCCAUGUCACCCGCGUUA | 16.6 | 39.8 | – | –
2 | GUUGCACAAGUUAACAUGAGGAUCACCCAUGUCAAAAGACAUGAGGAUAUGGAUGUGAAGAUAAUCCAGAAGGCAUAAUGCUAA | – | – | 596 | 129
3 | GUUGCUUUCCGAGGAUAUUCAGGGCGUGGCUAUACAUGAGGAUCACCCAUGUGGCGGAAGCCUAGGGAGAAGGCGGGCUGCUUC | – | – | 18.4 | 16.3
4 | GUUGGCUGAGGAUAUGCUUGCGUGCUUUUGUGUCGCGGGUGACAUGAGGAUCACCCAUGUAGAAGGUGGUCGGC | 818 | 673 | – | –
5 | GUUGUGUGAGGAUAUGCCUGGCCGUGAGGCCAGGUUGGGUGGCAGAAGGUACAUGAGGAUCACCCAUGUACGGG | 30 | 22.7 | – | –
6 | GUUUAGUGAGGAUAUGUGGCAUCGCUCGAGCGCGGUCGGCUACAGAAGGCACAUGAGGAUCACCCAUGUUUCUC | 41.8 | 471 | – | –
7 | GUUUCGUCAGGAUAUGUGGCUUCGAUCGUGCGAAGAAGGCUACAGAAGGCACAUGAGGAUCACCCAUGUUCGUC | – | 34.6 | – | –
8 | GUUUCUAUAUGUUAUAUUUAACAGUCAGAAGGUGAUACUACGACAUGAGGAUCACCCAUGUAAUUCAAGGAUAUGAACUUAAUC | – | – | 1110 | 450
9 | GUUUGUUUUUAGAAGGUGCCGGCGAGAGCCGCAACAUGAGGAUCACCCAUGUGUCGGUGACGACGCAAGGAUAUGGAGGUGGAU | – | – | 127 | 77.8
10 | GUUUUUCCUCAUGUACAUGAGGAACAUGAGGAUCACCCAUGUAGAAGGAUUUCCCUUAAAUUAAGAUAGGAUAUACAUAUAUUU | 102 | 59.3 | – | –
11 | UAAAAGACUAGCAAAUAAUCCUUCACAUGAGGAUCACCCAUGUAGGAUAUGAGCAGAAAAUCUGCUCAGAAGGACAUGCUAGUC | 3.22 | 3.68 | – | –
12 | UAAACAUGAGGAUCACCCAUGUUAUGAUCGGUUGAUGAAUGUGAGGAUAUACUUAAUUUUAUGGAGUAGAAGGCACUGGGUUCU | – | – | 29.1 | 30
13 | UAAAUUUUAUGAUAUUAUGACAGUAGAAGGCUAUACAUGUUGAUACAUGAGGAUCACCCAUGUAUAGAGGAUAUAUACAAUUAU | 1050 | 315 | – | –
14 | UAACCACAUGAGGAUCACCCAUGUGAGGAUAUGUCCAUAUUCGGCAAAUCGGAUAUGGACAGAAGGCACACCGG | 41.6 | 68.7 | – | –
15 | UAAGUCGAGAAGAUAAUAAUGAAUACAUGAGGAUCACCCAUGUAGGAUAUGCAGUGGAAUACACUGCAGAAGGACAUACUCGAC | 14.3 | 16.9 | – | –
16 | UAAGUGUGAGGAUAUGGUAAAGAUAAGAUGAUGAAAGAACUCCAGAAGGCACAUGAGGAUCACCCAUGUAGAUG | 39.4 | 141 | – | –
17 | UAAUAAAACGAUCGGCGAUCCAUACAUGAGGAUCACCCAUGUAGAAGGGACUCUACAAAGUAGAGUCAGGAUAUACAAGAUCGA | 10 | 124 | – | –
18 | UAAUAGGGAGGAUAUCCAAUAUAUGACAUGAGGAUCACCCAUGUUUCCACUCGUACCUCCGGAGAAGGCCCAUAAU | 21 | 18.7 | – | –
19 | UAAUAUUUAUGAUAUUAUUACAUUAGAAGGCUAGACAUGUGGAUACAUGAGGAUCACCCAUGUAUAGAGGAUAUAGACAUAUAU | 31.8 | 53.6 | – | –
20 | UAAUCUCAGAUAGGAUAUAUAGGAUAACUUAAGACCUAACAUGAGGAUCACCCAUGUGAUUAUUCGUAGAAGGAUCAUUGACCC | – | – | – | 171
21 | UAAUUUUGUCAAGGAUAUGUAAUAUAGAUUAGAAAACAUGAGGAUCACCCAUGUAUAUGGUGGGAACAGAAGGUGAAUGGUGUA | 165 | 155 | – | –
22 | UACAUGAGGAUCACCCAUGUUUUGUCGUGUAUGGUAUUUAUCUAGGAUAUCAAUUGUUUUAUUUAUGAGAAGGAGAAUAUUAAU | 39.3 | 35.8 | – | –
23 | UACAUGAGGAUCACCCAUGUUUUGUCGUGUAUGGUAUUUAUCUAGGAUAUCAAUUUGUUAAUUUAUGAGAAGGAGAAUAUUAAU | 35.3 | 38.3 | – | –
24 | UACAUUACUGAGAAGGGAUAUAUAUAAUUUUAGUCAGGAUAUCGAUACAGUGCAGCAUGAGGACAUGAGGAUCACCCAUGUAUU | – | – | 20.5 | 17
25 | UACCCACAUGGGUAGUGGCAGCGUGAGGAUAUGGGUUGGAUACAUGAGGAUCACCCAUGUUCCUCCUAGAAGGCACUUGUAACC | – | – | 138 | 24.8
26 | UACCUGAGGCCAAGCUUUAGGUAUACAUGAGGAUCACCCAUGUAGGAUAUGGUAGGCUUUGCUUACCAGAAGGACAUGUUAAUU | 19 | 64.9 | – | –
27 | UACGUACAGAAGUACUCCGGGUCCAGAAGGGACAUGAGGAUCACCCAUGUACCGUUGAUUGCUUGUCAGGAUAUGGACCCAGCC | 7.76 | 29 | – | –
28 | UAGAAGUCAGGAUAUGCAUGGCGGGACUUGCGUCGUGGCGUGCAGAAGGGACAUGAGGAUCACCCAUGUAAAGC | 49 | 43 | – | –

Row | Sequence | apparent Kd [1] [nM] | apparent Kd [2] [nM] | apparent Kd [3] [nM] | apparent Kd [4] [nM]
29 | UAGAAUCGAGGAUAUACAUGAGGAUCACCCAUGUGUGGCCAUACUGUGUGGUCGUCAGGUAGAAGGCGAUUAUA | 72.3 | 22.6 | – | –
30 | UAGGACGAACAGUGCCGUGGAACGAAGGAUAUACAGGGACGUCGGCUCACAUGAGGAUCACCCAUGUAGAAGGUCGACACGCGC | 8.91 | 48.3 | – | –
31 | UAGGGUGUACGAGGAUAUGGGCAUUGGUGGAUCUCAGAAGGCGUAUACGCGCGCAGACAUGAGGAUCACCCAUGUACCCGGCUU | – | – | 62.8 | 23.6
32 | UAGUAGUGAGGAUAUACAUGGAUAUACAUUCAUGUGGACCUACAUGAGGAUCACCCAUGUAGAAGGCACUACUA | 41.9 | 91.4 | – | –
33 | UAGUAUAAGGGCAUUAAACAUGAGGAUCACCCAUGUACGAUAGAGGAUAUGCAUUUCAGUUGAGAGUAGAAGGUUAGAGAAUUG | 37.2 | 43.4 | – | –
34 | UAGUCGGUAGAUAAUAAUGAUUACAUGAGGAUCACCCAUGUAUAGGAUAUCGUCAGGAAUACUGACGAGAAGGAUACAUCCGAC | 18 | 26.5 | – | –
35 | UAGUUAUUCACAGGAUAUCGCCUCUUAUUACAUGAGGAUCACCCAUGUUUACUUAGUUACAUGUUCGAGAAGGGUGUAGCCGUU | 491 | 554 | – | –
36 | UAUACAAACGAAGGAUAUGGAUACAUGAGGAUCACCCAUGUAUGUAUGAUGAUCUAGAAAAUGGGCCAGAAGGUCGUGAUUAUU | 22.6 | 62.7 | – | –
37 | UAUACUAGAUAGGAUAUACUUUAUUUUUUUUUCGUAGAAGGAUCUACAUGAGGAUCACCCAUGUUAACAGCAGU | 74.1 | 53.9 | – | –
38 | UAUAUAUAGGCAGGAUAUACAUGAAUAUAUAAUAUAUUAUAUAAUAUAACAUGAGGAUCACCCAUGUAGAAGGGCCAUAAUAUA | 67 | 106 | – | –
39 | UAUAUGUCAGGAUAUUAGUUGAGGUGGAAUUUAGCCUCAGCUGAGAAGGGACAUGAGGAUCACCCAUGUUCCUC | 22.1 | 241 | – | –
40 | UAUAUUUUUAUAGGAUAUGGAUAUGAUGCAUAUCCAGAAGGGUGAAUAUAAUAUUUUCUGUACAUGAGGAUCACCCAUGUUUAG | – | – | 116 | 46.9
41 | UAUCUAGGCGAAGGAUAUCCGUCGCGAGAUACUGGAGAAGGUCGCCUUGAUACAUGAGGAUCACCCAUGUGGCGGGUGAACCAA | 37.9 | 16.4 | – | –
42 | UAUCUAUUUAUGGGAUUAGAAUAUGAGGAUAUCAUUUUUUUAUACAUGAGGAUCACCCAUGUUUCUGAGAAGGCAUAUUUAAUA | – | – | 16.9 | 5.72
43 | UAUGAACAUGAGGAUCACCCAUGUGGUACGAUCACAGGAUAUCACCUCGGACGUGCGAUGUGAGAAGGGUGAUGGU | – | – | 81.6 | 29.4
44 | UAUGAAUGAGGAUAUGCAUAGUAGACUCCUCAUUUCUUCGGACAUGAGGAUCACCCAUGUAGAAGGCGUUGCGU | 33.1 | 58 | – | –
45 | UAUGGUUAAGUCAGGAUAUACGUGCAGUUAUCUGAGUAGAAGGGACAUGAGGAUCACCCAUGUAUGGUAGUGUU | 75.3 | 86.4 | – | –
46 | UAUUAACACGAAGGAUAUGCUUACAUGAGGAUCACCCAUGUAUGUAUAUUGAUCCAGAUUUUUGAGCAGAAGGUCGUGAGUAAA | 35.3 | 141 | – | –
47 | UAUUAAUGCAAGGAUAUGCUUUUAAUUUUUUUUGCAGAAGGUGCAACAUGAGGAUCACCCAUGUUUCCGGGUAU | 26.5 | 39.1 | – | –
48 | UAUUAGUGAGGAUAUGAGUCGUAGAACAAUAGUACUACGUCUCAGAAGGCACAUGAGGAUCACCCAUGUUCCUU | 13.6 | 44.9 | – | –
49 | UAUUAGUGAGGAUAUGAGUCGUAGAACAAUAGUACUACGUCUCAGAAGGUACAUGAGGAUCACCCAUGUUCCUU | 12.7 | 14.4 | – | –
50 | UAUUAUCACGAAGGAUAUGCUUACAUGAGGAUCACCCAUGUAUGUAUAUUGAUCCAGCGUUUUGAGCAGAAGGUCGUGAGUAAA | 20.1 | 74.3 | – | –
51 | UAUUAUGUCAGAGGAUAUAUAAAUAAAUUUAUAACAUGAGGAUCACCCAUGUACUUUAGUGUGAGGUAGAAGGUUGAUAAGAUA | – | – | 37.2 | 22.6
52 | UAUUGAUAAUAUUUUAACAUGAGGAUCACCCAUGUCGCUAGACAGGAUAUAUUUUAUUUGUUUAAGUAGAAGGGUCGCAGAUUU | – | – | 150 | 130
53 | UAUUGAUAAUAUUUUAACAUGAGGAUCACCCAUGUCGCUAGACAGGAUAUAUUUUAUUUGUUUAAGUAGAAGGGUCGUAGAUUU | – | – | 200 | 152
54 | UAUUUUAACUAAGGAUAUCUAUAUUAUUUUGAAACAUGAGGAUCACCCAUGUUCAUGGGAUUAUAAGAGAAGGUAGAUGAAUAA | – | – | 27.5 | 11.7
55 | UCACAGGUUUAAGGCGUUCCCAGACAUGAGGAUCACCCAUGUAGAAGGACCGUAAGAAAUUUUCGGUAGGAUAUACAUUCAGGG | 28 | 31.9 | – | –
